Test results from ChEMBL document CHEMBL5331127, “Discovery of ARD-2051 as a Potent and Orally Efficacious Proteolysis Targeting Chimera (PROTAC) Degrader of Androgen Receptor for the Treatment of Advanced Prostate Cancer” (J Med Chem, 2023).

System: VCaP
Experiment: Growth inhibition in human VCaP cells incubated for 4 days by WST-8 assay relative to control
Assay type: functional
Conditions: time 4 day
In short: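 VCaP prostate cancer cells (ATCC) were maintained in DMEM with Glutamax plus 10% fetal bovine serum at 37 °C, humidified 5% CO2. They were exposed to compound for 4 days, and viability was then read by WST-8 colorimetric assay following the kit instructions.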

Row | Structure (SMILES) | Imax
1 | N#Cc1ccc(O[C@H]2CC[C@H](NC(=O)c3ccc(N4CCC(CN5CCN(c6cc7c(cc6F)C(=O)N(C6CCC(=O)NC6=O)C7=O)CC5)CC4)nn3)CC2)cc1Cl (stereo not given in full) [BAVDEGALUTAMIDE] | 88%

System: LNCaP
Experiment: Growth inhibition in human LNCaP cells incubated for 4 days by WST-8 assay relative to control
Assay type: functional
Conditions: time 4 day
In short: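 LNCaP cells grown in RPMI 1640 with 10% FBS, treated for 4 days. Viability read by WST-8 assay.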

Row | Structure (SMILES) | Imax
2 | N#Cc1ccc(O[C@H]2CC[C@H](NC(=O)c3ccc(N4CCC(CN5CCN(c6cc7c(cc6F)C(=O)N(C6CCC(=O)NC6=O)C7=O)CC5)CC4)nn3)CC2)cc1Cl (stereo not given in full) [BAVDEGALUTAMIDE] | 90%

System: not listed separately
Experiment: Drug concentration in ICR mouse plasma at 10 mg/kg, po measured after 1 hr
Assay type: ADME, organism-based
Conditions: not given
In short: (§1)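 Mice given a single 10 mg/kg dose by oral gavage, 3 mice per time point. Plasma drug levels measured at 1, 3, 6 and 24 h; mean ± SD reported.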

Row | Structure (SMILES) | concentration at 1 h
3 | C[C@H]1CC2(CCN(c3ccc(C(=O)N4CCN(C5CN(c6ccc7c(c6)C(=O)N(C6CCC(=O)NC6=O)C7=O)C5)CC4)cc3)CC2)CN1c1cnc(C#N)c(C(F)(F)F)c1 (stereo not given in full) | 571 ng/mL
4 | C[C@H]1CC2(CCN(c3ccc(C(=O)N4CCN(C5CN(c6ccc7c(c6)C(=O)N(C6CCC(=O)NC6=O)C7=O)C5)CC4)cc3)CC2)CN1c1ccc(C#N)c(C(F)(F)F)c1 (stereo not given in full) | 31 ng/mL
5 | C[C@H]1CC2(CCN(c3ccc(C(=O)N4CCN(C5CN(c6ccc7c(c6)C(=O)N(C6CCC(=O)NC6=O)C7=O)C5)CC4)cc3)CC2)CN1c1ccc(C#N)c(F)c1 (stereo not given in full) | 134 ng/mL
6 | C[C@H]1CC2(CCN(c3ccc(C(=O)N4CCN(C5CCN(c6ccc7c(c6)C(=O)N(C6CCC(=O)NC6=O)C7=O)CC5)CC4)cc3)CC2)CN1c1ccc(C#N)c(Cl)c1 (stereo not given in full) | 238 ng/mL
7 | N#Cc1ccc(O[C@H]2CC[C@H](NC(=O)c3ccc(N4CCC(CN5CCN(c6cc7c(cc6F)C(=O)N(C6CCC(=O)NC6=O)C7=O)CC5)CC4)nn3)CC2)cc1Cl (stereo not given in full) [BAVDEGALUTAMIDE] | 55 ng/mL

System: not listed separately
Experiment: Drug concentration in ICR mouse plasma at 10 mg/kg, po measured after 6 hrs
Assay type: ADME, organism-based
Conditions: not given
In short: as §1

Row | Structure (SMILES) | concentration at 6 h
8 | C[C@H]1CC2(CCN(c3ccc(C(=O)N4CCN(C5CN(c6ccc7c(c6)C(=O)N(C6CCC(=O)NC6=O)C7=O)C5)CC4)cc3)CC2)CN1c1cnc(C#N)c(C(F)(F)F)c1 (stereo not given in full) | 451 ng/mL
9 | C[C@H]1CC2(CCN(c3ccc(C(=O)N4CCN(C5CN(c6ccc7c(c6)C(=O)N(C6CCC(=O)NC6=O)C7=O)C5)CC4)cc3)CC2)CN1c1ccc(C#N)c(C(F)(F)F)c1 (stereo not given in full) | 29 ng/mL
10 | C[C@H]1CC2(CCN(c3ccc(C(=O)N4CCN(C5CN(c6ccc7c(c6)C(=O)N(C6CCC(=O)NC6=O)C7=O)C5)CC4)cc3)CC2)CN1c1ccc(C#N)c(F)c1 (stereo not given in full) | 91 ng/mL
11 | C[C@H]1CC2(CCN(c3ccc(C(=O)N4CCN(C5CCN(c6ccc7c(c6)C(=O)N(C6CCC(=O)NC6=O)C7=O)CC5)CC4)cc3)CC2)CN1c1ccc(C#N)c(Cl)c1 (stereo not given in full) | 104 ng/mL
12 | N#Cc1ccc(O[C@H]2CC[C@H](NC(=O)c3ccc(N4CCC(CN5CCN(c6cc7c(cc6F)C(=O)N(C6CCC(=O)NC6=O)C7=O)CC5)CC4)nn3)CC2)cc1Cl (stereo not given in full) [BAVDEGALUTAMIDE] | 110 ng/mL

Biological target: T1, Androgen receptor (Homo sapiens) (UniProt P10275)
T1 sequence (whole entry): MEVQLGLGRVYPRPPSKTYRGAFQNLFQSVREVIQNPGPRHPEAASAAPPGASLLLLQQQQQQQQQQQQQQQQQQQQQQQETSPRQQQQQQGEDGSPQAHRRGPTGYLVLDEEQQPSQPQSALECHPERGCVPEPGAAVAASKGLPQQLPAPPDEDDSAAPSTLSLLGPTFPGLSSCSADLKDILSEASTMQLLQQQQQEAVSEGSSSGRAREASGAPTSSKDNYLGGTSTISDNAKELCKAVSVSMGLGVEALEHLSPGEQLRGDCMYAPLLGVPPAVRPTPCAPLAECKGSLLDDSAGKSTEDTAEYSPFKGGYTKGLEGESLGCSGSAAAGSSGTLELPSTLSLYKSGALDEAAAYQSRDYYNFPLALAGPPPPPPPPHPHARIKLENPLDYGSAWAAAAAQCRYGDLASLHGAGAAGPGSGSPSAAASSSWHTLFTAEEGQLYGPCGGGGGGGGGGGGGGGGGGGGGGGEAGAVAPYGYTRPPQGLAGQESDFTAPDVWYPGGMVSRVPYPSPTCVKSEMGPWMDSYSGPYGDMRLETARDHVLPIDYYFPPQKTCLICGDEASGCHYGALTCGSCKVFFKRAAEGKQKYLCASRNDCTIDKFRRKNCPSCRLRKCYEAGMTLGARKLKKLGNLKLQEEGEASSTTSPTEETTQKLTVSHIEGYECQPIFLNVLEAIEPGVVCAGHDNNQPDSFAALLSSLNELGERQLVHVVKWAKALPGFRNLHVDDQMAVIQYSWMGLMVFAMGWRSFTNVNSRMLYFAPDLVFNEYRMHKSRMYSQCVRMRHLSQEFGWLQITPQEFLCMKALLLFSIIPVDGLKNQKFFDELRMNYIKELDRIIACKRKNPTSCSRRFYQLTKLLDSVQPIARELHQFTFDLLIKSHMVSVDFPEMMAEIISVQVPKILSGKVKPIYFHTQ
Experiment: Induction of androgen receptor degradation in human VCaP cells at 0.1 uM after 24 hrs by Western blotting analysis relative to control
Assay type: cell-based
Conditions: not given
In short: (§2)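 VCaP cells treated for 24 h at 10, 100 or 1000 nM. AR protein measured by Western blotting.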

Row | Structure (SMILES) | Activity
13 | C[C@H]1CC2(CCN(c3ccc(C(=O)N4CCN(C5CN(c6ccc7c(c6)C(=O)N(C6CCC(=O)NC6=O)C7=O)C5)CC4)cc3)CC2)CN1c1cnc(C#N)c(C(F)(F)F)c1 (stereo not given in full) | > 95%
14 | C[C@H]1CC2(CCN(c3ccc(C(=O)N4CCN(C5CN(c6ccc7c(c6)C(=O)N(C6CCC(=O)NC6=O)C7=O)C5)CC4)cc3)CC2)CN1c1ccc(C#N)c(C(F)(F)F)c1 (stereo not given in full) | > 95%
15 | C[C@H]1CC2(CCN(c3ccc(C(=O)N4CCN(C5CN(c6ccc7c(c6)C(=O)N(C6CCC(=O)NC6=O)C7=O)C5)CC4)cc3)CC2)CN1c1ccc(C#N)c(F)c1 (stereo not given in full) | > 95%
16 | C[C@H]1CC2(CCN(c3ccc(C(=O)N4CCN(C5CCN(c6ccc7c(c6)C(=O)N(C6CCC(=O)NC6=O)C7=O)CC5)CC4)cc3)CC2)CN1c1ccc(C#N)c(Cl)c1 (stereo not given in full) | > 95%

Biological target: T2, Androgen receptor (Homo sapiens, UniProt P10275)
T2 sequence (P10275 whole entry): T1 sequence (whole entry)
Experiment: Displacement of Fluormone AL Green from androgen receptor LBD (unknown origin) incubated for 4 hrs by fluorescence polarization assay
Conditions: not given

Row | Structure (SMILES) | IC50
17 | CN1CCN(c2ccc(C(=O)N3CCC4(CC3)CCN(c3ccc(C#N)c(Cl)c3)C4)cc2)CC1 | 800 nM
18 | N#Cc1ccc(N2CCC3(CCN(C(=O)c4ccccc4)CC3)C2)cc1Cl | 1700 nM
19 | CN1CCN(C(=O)c2ccc(N3CCC4(CC3)CCN(c3ccc(C#N)c(Cl)c3)C4)cc2)CC1 | 78 nM
20 | N#Cc1ccc(N2CCC3(CCN(c4ccccc4)CC3)C2)cc1Cl | > 1000 nM

System: not listed separately
Experiment: Drug concentration in ICR mouse plasma at 10 mg/kg, po measured after 24 hrs
Assay type: ADME, organism-based
Conditions: not given
In short: as §1

Row | Structure (SMILES) | concentration at 24 h
21 | N#Cc1ccc(O[C@H]2CC[C@H](NC(=O)c3ccc(N4CCC(CN5CCN(c6cc7c(cc6F)C(=O)N(C6CCC(=O)NC6=O)C7=O)CC5)CC4)nn3)CC2)cc1Cl (stereo not given in full) [BAVDEGALUTAMIDE] | 70 ng/mL

Biological target: T1, Androgen receptor (Homo sapiens)
Experiment: Displacement of Fluormone AL Green from androgen receptor LBD (unknown origin) at 1 uM incubated for 4 hrs by fluorescence polarization assay relative to control
Conditions: not given

Row | Structure (SMILES) | inhibition
22 | N#Cc1ccc(N2CCC3(CCN(c4ccccc4)CC3)C2)cc1Cl | 30%

System: not listed separately
Experiment: Drug concentration in ICR mouse plasma at 10 mg/kg, po measured after 3 hrs
Assay type: ADME, organism-based
Conditions: not given
In short: as §1

Row | Structure (SMILES) | concentration at 3 h
23 | C[C@H]1CC2(CCN(c3ccc(C(=O)N4CCN(C5CN(c6ccc7c(c6)C(=O)N(C6CCC(=O)NC6=O)C7=O)C5)CC4)cc3)CC2)CN1c1cnc(C#N)c(C(F)(F)F)c1 (stereo not given in full) | 678 ng/mL
24 | C[C@H]1CC2(CCN(c3ccc(C(=O)N4CCN(C5CN(c6ccc7c(c6)C(=O)N(C6CCC(=O)NC6=O)C7=O)C5)CC4)cc3)CC2)CN1c1ccc(C#N)c(C(F)(F)F)c1 (stereo not given in full) | 56 ng/mL
25 | C[C@H]1CC2(CCN(c3ccc(C(=O)N4CCN(C5CN(c6ccc7c(c6)C(=O)N(C6CCC(=O)NC6=O)C7=O)C5)CC4)cc3)CC2)CN1c1ccc(C#N)c(F)c1 (stereo not given in full) | 146 ng/mL
26 | C[C@H]1CC2(CCN(c3ccc(C(=O)N4CCN(C5CCN(c6ccc7c(c6)C(=O)N(C6CCC(=O)NC6=O)C7=O)CC5)CC4)cc3)CC2)CN1c1ccc(C#N)c(Cl)c1 (stereo not given in full) | 208 ng/mL
27 | N#Cc1ccc(O[C@H]2CC[C@H](NC(=O)c3ccc(N4CCC(CN5CCN(c6cc7c(cc6F)C(=O)N(C6CCC(=O)NC6=O)C7=O)CC5)CC4)nn3)CC2)cc1Cl (stereo not given in full) [BAVDEGALUTAMIDE] | 124 ng/mL

Biological target: T1, Androgen receptor (Homo sapiens)
Experiment: Induction of androgen receptor degradation in human VCaP cells at 0.01 uM after 24 hrs by Western blotting analysis relative to control
Assay type: cell-based
Conditions: not given
In short: as §2

Row | Structure (SMILES) | Activity
28 | C[C@H]1CC2(CCN(c3ccc(C(=O)N4CCN(C5CN(c6ccc7c(c6)C(=O)N(C6CCC(=O)NC6=O)C7=O)C5)CC4)cc3)CC2)CN1c1cnc(C#N)c(C(F)(F)F)c1 (stereo not given in full) | > 90%
29 | C[C@H]1CC2(CCN(c3ccc(C(=O)N4CCN(C5CN(c6ccc7c(c6)C(=O)N(C6CCC(=O)NC6=O)C7=O)C5)CC4)cc3)CC2)CN1c1ccc(C#N)c(C(F)(F)F)c1 (stereo not given in full) | > 90%
30 | C[C@H]1CC2(CCN(c3ccc(C(=O)N4CCN(C5CN(c6ccc7c(c6)C(=O)N(C6CCC(=O)NC6=O)C7=O)C5)CC4)cc3)CC2)CN1c1ccc(C#N)c(F)c1 (stereo not given in full) | > 90%
31 | C[C@H]1CC2(CCN(c3ccc(C(=O)N4CCN(C5CCN(c6ccc7c(c6)C(=O)N(C6CCC(=O)NC6=O)C7=O)CC5)CC4)cc3)CC2)CN1c1ccc(C#N)c(Cl)c1 (stereo not given in full) | > 90%

Biological target: T1, Androgen receptor (Homo sapiens)
Experiment: Induction of androgen receptor degradation in human VCaP cells at 1 uM after 24 hrs by Western blotting analysis relative to control
Assay type: cell-based
Conditions: not given
In short: as §2

Row | Structure (SMILES) | Activity
32 | C[C@H]1CC2(CCN(c3ccc(C(=O)N4CCN(C5CN(c6ccc7c(c6)C(=O)N(C6CCC(=O)NC6=O)C7=O)C5)CC4)cc3)CC2)CN1c1cnc(C#N)c(C(F)(F)F)c1 (stereo not given in full) | > 95%
33 | C[C@H]1CC2(CCN(c3ccc(C(=O)N4CCN(C5CN(c6ccc7c(c6)C(=O)N(C6CCC(=O)NC6=O)C7=O)C5)CC4)cc3)CC2)CN1c1ccc(C#N)c(C(F)(F)F)c1 (stereo not given in full) | > 95%
34 | C[C@H]1CC2(CCN(c3ccc(C(=O)N4CCN(C5CN(c6ccc7c(c6)C(=O)N(C6CCC(=O)NC6=O)C7=O)C5)CC4)cc3)CC2)CN1c1ccc(C#N)c(F)c1 (stereo not given in full) | > 95%
35 | C[C@H]1CC2(CCN(c3ccc(C(=O)N4CCN(C5CCN(c6ccc7c(c6)C(=O)N(C6CCC(=O)NC6=O)C7=O)CC5)CC4)cc3)CC2)CN1c1ccc(C#N)c(Cl)c1 (stereo not given in full) | > 95%
